# Columns and labels:
# [1] = molecular target: T1, Sodium-dependent dopamine transporter (Rattus norvegicus, UniProt P23977); test: Binding affinity towards dopamine transporter using [3H]-mazindol as radioligand in rat striatal membranes.; type: cell membranes
# Outline: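 Competition assay: test analogues displace [3H]mazindol binding in rat striatal membranes. This radioligand labels a single high-affinity, sodium-dependent cocaine site on the dopamine carrier.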
# [2] = molecular target: T1, Sodium-dependent dopamine transporter; test: Inhibition of [3H]dopamine […] to rat striatal synaptosome dopamine transporter; type: tissue-based, Brain
# T1 sequence (P23977 whole entry): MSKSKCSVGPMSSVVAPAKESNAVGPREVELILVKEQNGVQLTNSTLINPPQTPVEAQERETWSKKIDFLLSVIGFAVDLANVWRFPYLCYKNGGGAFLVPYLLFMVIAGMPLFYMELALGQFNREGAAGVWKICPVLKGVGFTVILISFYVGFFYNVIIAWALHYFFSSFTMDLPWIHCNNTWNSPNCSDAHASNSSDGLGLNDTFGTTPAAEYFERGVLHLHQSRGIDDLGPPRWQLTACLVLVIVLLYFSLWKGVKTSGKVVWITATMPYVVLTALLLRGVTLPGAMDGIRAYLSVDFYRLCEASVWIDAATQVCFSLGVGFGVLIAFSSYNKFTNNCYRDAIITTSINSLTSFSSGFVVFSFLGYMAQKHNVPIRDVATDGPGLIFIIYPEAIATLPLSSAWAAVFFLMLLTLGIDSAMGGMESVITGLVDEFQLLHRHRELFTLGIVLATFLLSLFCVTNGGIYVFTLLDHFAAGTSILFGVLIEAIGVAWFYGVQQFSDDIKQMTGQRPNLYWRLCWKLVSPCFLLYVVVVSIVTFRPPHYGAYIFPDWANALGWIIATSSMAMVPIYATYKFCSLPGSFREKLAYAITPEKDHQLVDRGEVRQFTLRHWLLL
smiles,measurement,setting,value
CN1C2CCC1[C@@H](/C=C\Cl)[C@@H](c1ccc(Cl)cc1)C2 (stereo not given in full),Ki,[1],0.22 nM
same,Ki,[2],0.88 nM
CN1C2CCC1[C@@H](CCc1ccccc1)[C@@H](c1ccc(Cl)cc1)C2 (stereo not given in full),Ki,[1],1.46 nM
same,Ki,[2],1.54 nM
CN1C2CCC1[C@@H](/C=C/Cl)[C@@H](c1ccc(Cl)cc1)C2 (stereo not given in full),Ki,[1],0.42 nM
same,Ki,[2],1.13 nM
CCC[C@@H]1C2CCC(C[C@@H]1c1ccccc1)N2C (stereo not given in full),Ki,[1],1.87 nM
same,Ki,[2],1.61 nM
CC[C@@H]1C2CCC(C[C@@H]1c1ccc(Cl)cc1)N2C (stereo not given in full),Ki,[1],2.17 nM
same,Ki,[2],2.35 nM
CCC[C@@H]1C2CCC(C[C@@H]1c1ccc(Cl)cc1)N2C (stereo not given in full),Ki,[1],0.94 nM
same,Ki,[2],1.08 nM
CCCCCC[C@@H]1C2CCC(C[C@@H]1c1ccc(Cl)cc1)N2C (stereo not given in full),Ki,[1],156 nM
same,Ki,[2],271 nM
CCCC[C@@H]1C2CCC(C[C@@H]1c1ccc(Cl)cc1)N2C (stereo not given in full),Ki,[1],1.21 nM
same,Ki,[2],0.84 nM
COC(=O)C1C2CC[C@H](C[C@@H]1c1ccc(Cl)cc1)N2C (stereo not given in full),Ki,[1],0.83 nM
same,Ki,[2],2.85 nM
C=C[C@@H]1C2CCC(C[C@@H]1c1ccc(Cl)cc1)N2C (stereo not given in full),Ki,[1],0.59 nM
same,Ki,[2],2.47 nM

# Source: ChEMBL document CHEMBL1128503 (J Med Chem, 1995)
